{"source": "ChEMBL document CHEMBL1153770", "about": "“Chemical constituents of Heteroplexis micocephala” (J Nat Prod, 2009)", "key": {"[1]": {"tested_on": "A2780", "experiment": "Cytotoxicity against human A2780 cells after 96 hrs by MTT assay", "format": "functional, cell-based"}, "[2]": {"tested_on": "Human immunodeficiency virus 1", "experiment": "Antiviral activity against HIV1 NL4-3 co-transfected with VSV glycoprotein plasmid in human 293T cells after 48 hrs by luciferase reporter gene assay", "format": "functional, organism-based", "in_short": "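Env-deficient pNL4-3.luc.R-E- HIV-1 vector pseudotyped with VSV-G, made by co-transfecting 293T cells, quantified by p24 ELISA and diluted to 0.2 ng p24/mL. Target 293T cells were seeded at 6 × 10^4 per well one day before infection. Compounds were preincubated with cells 15 min before adding virus, with a solvent-only blank. Cells were lysed 48 h post-infection.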"}, "[3]": {"species_on_record": "Rattus norvegicus", "experiment": "Antiinflammatory activity in rat PMNCs assessed as inhibition of platelet activating factor-induced beta-glucuronidase release at 10 uM treated 15 mins before PAF challenge after 10 mins", "format": "functional"}, "[4]": {"tested_on": "PC-12", "experiment": "Neuroprotective activity against glutamate-induced rat PC12 cell death at 10 uM pretreated for 24 hrs before glutamate challenge after 24 hrs by MTT assay", "format": "functional, cell-based"}, "[5]": {"tested_on": "Liver microsomes", "experiment": "Antioxidant activity in rat liver microsomes assessed as inhibition of Fe(2+)-cystine-induced lipid peroxidation at 10 uM pretreated for 15 mins before Fe2+ challenge after 15 mins by TBA assay", "format": "functional", "settings": "Microsome"}, "[6]": {"target": "T1, Tyrosine-protein phosphatase non-receptor type 1 (Homo sapiens) (UniProt P18031)", "T1 sequence (whole entry)": "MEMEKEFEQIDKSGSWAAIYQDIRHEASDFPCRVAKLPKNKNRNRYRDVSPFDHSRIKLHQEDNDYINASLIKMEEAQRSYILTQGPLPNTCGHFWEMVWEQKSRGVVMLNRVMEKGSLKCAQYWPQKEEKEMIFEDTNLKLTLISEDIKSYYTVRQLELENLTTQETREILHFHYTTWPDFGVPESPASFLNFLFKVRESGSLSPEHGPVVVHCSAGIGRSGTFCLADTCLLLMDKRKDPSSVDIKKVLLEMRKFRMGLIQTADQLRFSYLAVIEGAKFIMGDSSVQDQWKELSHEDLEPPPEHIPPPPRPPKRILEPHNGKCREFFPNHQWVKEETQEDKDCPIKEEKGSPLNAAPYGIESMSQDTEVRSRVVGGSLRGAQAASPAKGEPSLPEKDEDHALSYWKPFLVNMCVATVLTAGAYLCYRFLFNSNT", "experiment": "Inhibition of GST-tagged human recombinant PTP1B assessed as paranitrophenol accumulation at 10 uM after 10 mins by spectrophotometry"}, "[7]": {"settings": "Homo sapiens, A2780, 96 h, read-out: IC50"}, "[8]": {"settings": "Human immunodeficiency virus 1, NL4-3, HEK-293T, 48 h, read-out: IC50"}}, "note": "The source made the active and inactive calls. The calls are words filed in the database; no cut-off is given here."}
{"smiles": "CC[C@@]1(O)C(=O)OCc2c1cc1n(c2=O)Cc2cc3ccccc3nc2-1", "note": "[CAMPTOTHECIN]", "values": [{"measurement": "IC50", "setting": "[1]; [7]", "result": 280, "unit": "nM"}]}
{"smiles": "CC(C)=C[C@@H]1OC(=O)[C@H](/C=C/C/C(C)=C/CCC2=CC(=O)OC2)[C@@H]1O", "note": "[HETEROPLEXISOLIDE D]", "values": [{"measurement": "IC50", "setting": "[1]; [7]", "result": 4370, "unit": "nM"}, {"measurement": "IC50", "setting": "[2]; 293t", "result": "Not Active"}, {"measurement": "Activity", "setting": "[3]", "result": "inactive"}, {"measurement": "Activity", "setting": "[4]", "result": "inactive"}, {"measurement": "Activity", "setting": "[5]", "result": "inactive"}, {"measurement": "Activity", "setting": "[6]", "result": "inactive"}]}
{"smiles": "C[C@]12C[C@@H](c3ccoc3)OC(=O)[C@@H]1CC[C@@]13COC(=O)[C@@H]1C=CC(=O)[C@H]23", "note": "[8-EPIRHYNCHOSPERIN A]", "values": [{"measurement": "IC50", "setting": "[1]; a2780", "result": "Not Active"}, {"measurement": "IC50", "setting": "[2]; 293t", "result": "Not Active"}, {"measurement": "Activity", "setting": "[3]", "result": "inactive"}, {"measurement": "Activity", "setting": "[4]", "result": "inactive"}, {"measurement": "Activity", "setting": "[5]", "result": "inactive"}, {"measurement": "Activity", "setting": "[6]", "result": "inactive"}]}
{"smiles": "CC(C)=C[C@@H]1OC(=O)/C(=C/CC/C(C)=C/CCC2=CC(=O)OC2)[C@@H]1O", "note": "[HETEROPLEXISOLIDE C]", "values": [{"measurement": "IC50", "setting": "[1]; a2780", "result": "Not Active"}, {"measurement": "IC50", "setting": "[2]; 293t", "result": "Not Active"}, {"measurement": "Activity", "setting": "[3]", "result": "inactive"}, {"measurement": "Activity", "setting": "[4]", "result": "inactive"}, {"measurement": "Activity", "setting": "[5]", "result": "inactive"}, {"measurement": "Activity", "setting": "[6]", "result": "inactive"}]}
{"smiles": "C/C=C(/C)C(=O)OC/C=C/c1cc(OC)c(OC(=O)[C@@H](C)CC)c(OC)c1", "values": [{"measurement": "IC50", "setting": "[1]; a2780", "result": "Not Active"}, {"measurement": "IC50", "setting": "[2]; 293t", "result": "Not Active"}, {"measurement": "Activity", "setting": "[3]", "result": "inactive"}, {"measurement": "Activity", "setting": "[4]", "result": "inactive"}, {"measurement": "Activity", "setting": "[5]", "result": "inactive"}, {"measurement": "Activity", "setting": "[6]", "result": "inactive"}]}
{"smiles": "COc1ccc(C(C)=O)cc1C(=O)CC(C)(C)O", "values": [{"measurement": "IC50", "setting": "[1]; a2780", "result": "Not Active"}, {"measurement": "IC50", "setting": "[2]; 293t", "result": "Not Active"}, {"measurement": "Activity", "setting": "[3]", "result": "inactive"}, {"measurement": "Activity", "setting": "[4]", "result": "inactive"}, {"measurement": "Activity", "setting": "[5]", "result": "inactive"}, {"measurement": "Activity", "setting": "[6]", "result": "inactive"}]}
{"smiles": "C/C=C(/C)C(=O)OC/C=C/c1cc(OC)c(OC)c(OC)c1", "values": [{"measurement": "IC50", "setting": "[1]; a2780", "result": "Not Active"}, {"measurement": "IC50", "setting": "[2]; 293t", "result": "Not Active"}, {"measurement": "Activity", "setting": "[3]", "result": "inactive"}, {"measurement": "Activity", "setting": "[4]", "result": "inactive"}, {"measurement": "Activity", "setting": "[5]", "result": "inactive"}, {"measurement": "Activity", "setting": "[6]", "result": "inactive"}]}
{"smiles": "C=C(CC/C=C1\\C[C@@H](C=C(C)C)OC1=O)C(O)CCC1=CC(=O)OC1", "note": "(stereo not given in full) [HETEROPLEXISOLIDE B]", "values": [{"measurement": "IC50", "setting": "[1]; a2780", "result": "Not Active"}, {"measurement": "IC50", "setting": "[2]; 293t", "result": "Not Active"}, {"measurement": "Activity", "setting": "[3]", "result": "inactive"}, {"measurement": "Activity", "setting": "[4]", "result": "inactive"}, {"measurement": "Activity", "setting": "[5]", "result": "inactive"}, {"measurement": "Activity", "setting": "[6]", "result": "inactive"}]}
{"smiles": "CC(C)=C[C@@H]1C/C(=C\\CC/C(C)=C/CCC2=CC(=O)OC2)C(=O)O1", "note": "[HETEROPLEXISOLIDE A]", "values": [{"measurement": "IC50", "setting": "[1]; a2780", "result": "Not Active"}, {"measurement": "IC50", "setting": "[2]; 293t", "result": "Not Active"}, {"measurement": "Activity", "setting": "[3]", "result": "inactive"}, {"measurement": "Activity", "setting": "[4]", "result": "inactive"}, {"measurement": "Activity", "setting": "[5]", "result": "inactive"}, {"measurement": "Activity", "setting": "[6]", "result": "inactive"}]}
{"smiles": "Cc1cn([C@H]2C[C@H](N=[N+]=[N-])[C@@H](CO)O2)c(=O)[nH]c1=O", "note": "[ZIDOVUDINE]", "values": [{"measurement": "IC50", "setting": "[2]; [8]", "result": 48, "unit": "nM"}]}
{"smiles": "C/C=C(/C)C(=O)OC/C=C/c1cc(OC)c(OC(=O)/C(C)=C\\C)c(OC)c1", "values": [{"measurement": "IC50", "setting": "[1]; a2780", "result": "Not Active"}, {"measurement": "IC50", "setting": "[2]; [8]", "result": 4040, "unit": "nM"}, {"measurement": "Activity", "setting": "[3]", "result": "inactive"}, {"measurement": "Activity", "setting": "[4]", "result": "inactive"}, {"measurement": "Activity", "setting": "[5]", "result": "inactive"}, {"measurement": "Activity", "setting": "[6]", "result": "inactive"}]}
{"smiles": "CCOC(C)(C)CC(=O)c1cc(C(C)=O)ccc1OC", "values": [{"measurement": "IC50", "setting": "[1]; a2780", "result": "Not Active"}, {"measurement": "IC50", "setting": "[2]; 293t", "result": "Not Active"}, {"measurement": "Activity", "setting": "[3]", "result": "inactive"}, {"measurement": "Activity", "setting": "[4]", "result": "inactive"}, {"measurement": "Activity", "setting": "[5]", "result": "inactive"}, {"measurement": "Activity", "setting": "[6]", "result": "inactive"}]}
{"smiles": "CC(=O)CC/C=C1\\C[C@@H](C=C(C)C)OC1=O", "note": "[HETEROPLEXISOLIDE E]", "values": [{"measurement": "IC50", "setting": "[1]; a2780", "result": "Not Active"}, {"measurement": "IC50", "setting": "[2]; 293t", "result": "Not Active"}, {"measurement": "Activity", "setting": "[3]", "result": "inactive"}, {"measurement": "Activity", "setting": "[4]", "result": "inactive"}, {"measurement": "Activity", "setting": "[5]", "result": "inactive"}, {"measurement": "Activity", "setting": "[6]", "result": "inactive"}]}
{"smiles": "C/C1=C/CC(C)(C)[C@@H]2CC[C@](C)(O)/C2=C/C1=O", "values": [{"measurement": "IC50", "setting": "[1]; a2780", "result": "Not Active"}, {"measurement": "IC50", "setting": "[2]; 293t", "result": "Not Active"}, {"measurement": "Activity", "setting": "[3]", "result": "inactive"}, {"measurement": "Activity", "setting": "[4]", "result": "inactive"}, {"measurement": "Activity", "setting": "[5]", "result": "inactive"}, {"measurement": "Activity", "setting": "[6]", "result": "inactive"}]}
{"smiles": "C/C1=C/CC(C)(C)[C@@H]2CC[C@@](C)(O)/C2=C/C1=O", "values": [{"measurement": "IC50", "setting": "[1]; a2780", "result": "Not Active"}, {"measurement": "IC50", "setting": "[2]; 293t", "result": "Not Active"}, {"measurement": "Activity", "setting": "[3]", "result": "inactive"}, {"measurement": "Activity", "setting": "[4]", "result": "inactive"}, {"measurement": "Activity", "setting": "[5]", "result": "inactive"}, {"measurement": "Activity", "setting": "[6]", "result": "inactive"}]}
